The values that follow come from PMC9401512 (Clinical Cancer Research, 2021).

The conditions of data set [1]: cited from earlier work.
Data set [2] concerns adults with ER-positive breast cancer. The experiment in a line: Dose-limiting toxicities in the first 28-day treatment cycle. It is filed as in vivo, human.
Data set [3] has the same test system. The experiment in a line: Adverse events, serious AEs, deaths, discontinuations. Format: in vivo, human. A digest of the protocol: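 Open-label phase I/Ib escalation in adults with ER-positive advanced breast cancer. Oral test compound was given once or twice daily, alone or with one of two partner agents, in continuous 28-day cycles. AEs were defined and graded per CTCAE v4.03. The safety set was treated participants with ≥1 valid postbaseline safety assessment. Fed/fasted data were pooled.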

The test system of data set [4] is ER-positive breast cancer. Put plainly: Investigator-assessed clinical response. Format: in vivo, human. The essentials:
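Local investigator assessed response per RECIST v1.1 in all participants receiving ≥1 dose. ORR = confirmed CR+PR. CBR = CR+PR plus SD or non-CR/non-PD maintained ≥24 weeks. PFS was estimated by Kaplan–Meier. Data were grouped by total daily dose, pooling fed, fasted and food-independent dosing.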

The subject of a further data set is ER protein. Put plainly: Paired biopsy ER protein by IHC. Format: in vivo, human. The settings on record: cycle 1 day 15, single agent.
Data set [5] can be described thus: LSZ102 clinical pharmacokinetics. It is filed as in vivo, human.

Marks after values point to notes of the source that are not given here.

With `CC(F)(F)c1cc(F)ccc1-c1sc2cc(O)ccc2c1Oc1ccc(/C=C/C(=O)O)cc1` [LSZ102], the “Increase in LSZ102 exposure with a high-fat high-calorie meal” value in data set [1] was approximately 2 fold. Also, the “DLT: ALT increased, participants” value in data set [2] (450 mg QD) is 1^b. Further, the “DLT: AST increased, participants” value in data set [2] (450 mg QD) was 1^b. In addition, in data set [2] (600 mg QD), the “DLT: Vomiting, participants” value came to 1. Also, the “DLT: Diarrhea, participants” value in data set [2] (900 mg QD) was 2. Also, the “DLTs, participants” value in data set [2] (first 28-day cycle, whole arm) is given as 5%. Further, the “Recommended dose for expansion: LSZ102 dose” value in data set [2] (in vivo) came to 450 mg once daily. Also, the “Participants with ≥ 1 DLT, n (%)” value in data set [2] (total daily dose 200 mg, QD (n = 4)) was 0 n (%); in data set [2] (total daily dose 400 mg, BID (n = 3)) it was 0 n (%); in data set [2] (total daily dose 400 mg, QD (n = 6)), 0 n (%); in data set [2] (total daily dose 450 mg, BID (n = 5)), 0 n (%); in data set [2] (total daily dose 600 mg (n = 28), QD (n = 23)), 1 (3.6) n (%); in data set [2] (total daily dose 600 mg, BID (n = 5)), 0 n (%). In addition, the “Participants with ≥ 1 DLT, n (%)” value in data set [2] (total daily dose 900 mg, QD (n = 6)) was 2 (33.3) n (%). Besides, the “Discontinuations from study treatment: Adverse event, n (%)” value in data set [3] (in vivo) was 2 (2.6) n (%). For the same compound, the “Discontinuations from study treatment: Death, n (%)” value in data set [3] (in vivo) is recorded as 0 n (%). In addition, in data set [3] (whole arm), the “Deaths on treatment or within 30 days from the last dose, number” value is given as 5. The “Participants with treatment-related serious AEs, number” value in data set [3] (whole arm) is 1. In addition, the “Discontinuations from study treatment: Progressive disease, n (%)” value in data set [4] (human, in vivo) is given as 71 (91.0) n (%). Moreover, the “Clinical benefit rate (CBR)” value in data set [4] (whole arm) was 7.8%. The “Objective response rate (ORR)” value in data set [4] (whole arm) came to 1.3%. The “Biopsy ER H-score change from screening” value in the data set with ER protein was “trend toward dose-dependent ER degradation”. Moreover, the “Time to Cmax” value in data set [5] (discussion summary) is listed as “approximately 2 hours”. In addition, the “Median time to maximum concentration (Cmax)” value in data set [5] (fasted conditions) was 2 to 3 h.
